Assay results taken from ChEMBL document CHEMBL1255554, “9-Dihydroerythromycins as non-antibiotic motilin receptor agonists” (Bioorg Med Chem Lett, 2010).
Values after ≈ are worked out from the molar mass of the structure shown.

What was measured:
[1] = target: Motilin receptor (Oryctolagus cuniculus, UniProt A5A4K8); experiment: Agonist activity at motilin receptor in rabbit smooth muscle assessed as increase of muscle contraction; type: functional
[2] = tested on: Streptococcus pneumoniae; experiment: Antibacterial activity against erythromycin-sensitive Streptococcus pneumoniae ATCC 6301; type: functional
Method in brief: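 Minimal growth inhibitory concentration (MIC) determined against the highly erythromycin-sensitive strain Streptococcus pneumoniae ATCC6301.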

[3] = target: Motilin receptor (Oryctolagus cuniculus) (UniProt A5A4K8); experiment: Agonist activity at motilin receptor in rabbit smooth muscle assessed as increase of muscle contraction at EC90 concentration treated three cycles of administration measured after 4th dose; type: functional
Method in brief: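 Rabbit smooth muscle strip contractility assay. Drug given at its EC90 concentration for three cycles of administration and washout. The contractile response is expressed as % response at the 4th dose.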

[4] = target: hERG (KCNH2) (Homo sapiens, UniProt Q12809); experiment: Inhibition of human ERG expressed in HEK cells at 30 uM; type: cell-based, HEK293; details: HEK cells expressing human ERG
hERG (KCNH2), sequence (Q12809 whole entry): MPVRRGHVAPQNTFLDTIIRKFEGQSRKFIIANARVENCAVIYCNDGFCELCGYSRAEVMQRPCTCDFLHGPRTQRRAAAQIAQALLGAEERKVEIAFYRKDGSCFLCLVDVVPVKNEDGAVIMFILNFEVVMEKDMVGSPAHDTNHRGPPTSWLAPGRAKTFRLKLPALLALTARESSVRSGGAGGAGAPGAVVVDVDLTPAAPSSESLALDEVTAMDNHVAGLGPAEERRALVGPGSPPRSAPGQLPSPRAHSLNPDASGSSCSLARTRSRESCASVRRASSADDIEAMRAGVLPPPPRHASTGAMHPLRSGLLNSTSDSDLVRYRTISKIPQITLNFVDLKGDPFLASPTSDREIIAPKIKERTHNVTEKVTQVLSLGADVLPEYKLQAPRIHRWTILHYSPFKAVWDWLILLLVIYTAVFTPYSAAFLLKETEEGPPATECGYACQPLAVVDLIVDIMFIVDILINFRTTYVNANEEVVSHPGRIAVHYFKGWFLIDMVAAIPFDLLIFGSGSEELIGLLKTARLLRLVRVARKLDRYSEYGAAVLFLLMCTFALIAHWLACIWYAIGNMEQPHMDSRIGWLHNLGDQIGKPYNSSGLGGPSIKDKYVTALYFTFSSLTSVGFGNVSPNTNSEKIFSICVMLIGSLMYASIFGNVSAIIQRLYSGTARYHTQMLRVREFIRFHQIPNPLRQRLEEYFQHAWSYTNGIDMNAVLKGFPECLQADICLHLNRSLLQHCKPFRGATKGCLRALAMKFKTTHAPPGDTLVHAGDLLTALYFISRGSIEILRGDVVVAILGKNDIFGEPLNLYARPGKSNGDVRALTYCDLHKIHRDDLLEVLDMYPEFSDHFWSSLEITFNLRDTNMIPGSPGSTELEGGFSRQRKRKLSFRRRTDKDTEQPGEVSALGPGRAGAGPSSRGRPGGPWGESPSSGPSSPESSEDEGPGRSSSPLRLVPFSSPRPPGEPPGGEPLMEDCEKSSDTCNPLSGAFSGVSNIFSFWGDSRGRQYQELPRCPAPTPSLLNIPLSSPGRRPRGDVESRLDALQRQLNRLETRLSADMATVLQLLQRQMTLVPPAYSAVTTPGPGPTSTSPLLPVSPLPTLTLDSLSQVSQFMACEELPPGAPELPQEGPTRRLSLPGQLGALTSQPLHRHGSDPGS

Motilin receptor (Oryctolagus cuniculus), sequence (A5A4K8 as listed by the source): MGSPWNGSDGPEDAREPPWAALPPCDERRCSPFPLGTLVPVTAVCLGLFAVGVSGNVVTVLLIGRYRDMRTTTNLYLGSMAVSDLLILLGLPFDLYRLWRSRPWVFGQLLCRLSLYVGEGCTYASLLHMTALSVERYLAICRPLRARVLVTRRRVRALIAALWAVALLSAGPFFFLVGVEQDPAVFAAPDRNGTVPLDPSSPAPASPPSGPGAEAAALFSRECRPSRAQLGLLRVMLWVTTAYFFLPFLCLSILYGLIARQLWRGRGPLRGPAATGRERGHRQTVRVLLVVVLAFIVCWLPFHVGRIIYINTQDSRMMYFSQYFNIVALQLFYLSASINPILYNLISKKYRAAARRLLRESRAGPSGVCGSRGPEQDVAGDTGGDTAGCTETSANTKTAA
Motilin receptor, sequence (A5A4K8 whole entry): as the sequence (A5A4K8 as listed by the source) above

Row | Structure (SMILES) | EC50 [1] [nM] | MIC [2] [µg/mL] | Activity [3] [%] | inhibition at 30 µM [4] [%]
1 | CC[C@H]1OC(=O)[C@H](C)[C@@H](O[C@@H]2C[C@@](C)(OC)[C@@H](O)[C@H](C)O2)[C@H](C)[C@@H](O[C@@H]2O[C@H](C)C[C@H](N(C)C3COC3)[C@H]2O)[C@](C)(O)C[C@@H](C)[C@H](O)[C@H](C)[C@@H](O)[C@]1(C)O | 5700 | 32 (≈ 41.1 µM) |  | 
2 | C=C(C)CN(C)[C@H]1C[C@@H](C)O[C@@H](O[C@@H]2[C@@H](C)[C@H](O[C@@H]3C[C@@](C)(OC)[C@@H](O)[C@H](C)O3)[C@@H](C)C(=O)O[C@H](CC)[C@@](C)(O)[C@H](O)[C@@H](C)[C@@H](O)[C@H](C)C[C@@]2(C)O)[C@@H]1O | 2400 |  |  | 
3 | CC[C@H]1OC(=O)[C@H](C)[C@@H](O[C@@H]2C[C@@](C)(OC)[C@@H](O)[C@H](C)O2)[C@H](C)[C@@H](O[C@@H]2O[C@H](C)C[C@H](N(C)C[C@@H](C)O)[C@H]2O)[C@](C)(O)C[C@@H](C)[C@H](O)[C@H](C)[C@@H](O)[C@H]1C | 280 | > 128 | 89 | 38
4 | CC[C@H]1OC(=O)[C@H](C)[C@@H](O[C@H]2C[C@@](C)(OC)[C@@H](O)[C@H](C)O2)[C@H](C)[C@@H](O[C@@H]2O[C@H](C)C[C@H](N(C)C)[C@H]2O)[C@](C)(O)C[C@@H](C)C(=O)[C@H](C)[C@@H](O)[C@]1(C)O [ERYTHROMYCIN] |  | 0.03 (≈ 0.0409 µM) |  | 
5 | CC[C@H]1OC(=O)[C@H](C)[C@@H](O[C@@H]2C[C@@](C)(OC)[C@@H](O)[C@H](C)O2)[C@H](C)[C@@H](O[C@@H]2O[C@H](C)C[C@H](N(C)CCO)[C@H]2O)[C@](C)(O)C[C@@H](C)[C@H](O)[C@H](C)[C@@H](O)[C@]1(C)O | 210 | 8 (≈ 10.4 µM) | 86 | 
6 | CC[C@H]1OC(=O)[C@H](C)[C@@H](O[C@@H]2C[C@@](C)(OC)[C@@H](O)[C@H](C)O2)[C@H](C)[C@@H](O[C@@H]2O[C@H](C)C[C@H](N(C)CC(O)CO)[C@H]2O)[C@](C)(O)C[C@@H](C)[C@H](O)[C@H](C)[C@@H](O)[C@]1(C)O (stereo not given in full) | 2500 |  |  | 
7 | CC[C@H]1OC(=O)[C@H](C)[C@@H](O[C@@H]2C[C@@](C)(OC)[C@@H](O)[C@H](C)O2)[C@H](C)[C@@H](O[C@@H]2O[C@H](C)C[C@H](N(C)CCOC)[C@H]2O)[C@](C)(O)C[C@@H](C)[C@H](O)[C@H](C)[C@@H](O)[C@]1(C)O | 7700 |  |  | 
8 | CC[C@H]1OC(=O)[C@H](C)[C@@H](O[C@@H]2C[C@@](C)(OC)[C@@H](O)[C@H](C)O2)[C@H](C)[C@@H](O[C@@H]2O[C@H](C)C[C@H](N(C)CCCO)[C@H]2O)[C@](C)(O)C[C@@H](C)[C@H](O)[C@H](C)[C@@H](O)[C@]1(C)O | 700 |  |  | 
9 | CC[C@H]1OC(=O)[C@H](C)[C@@H](O[C@@H]2C[C@@](C)(OC)[C@@H](O)[C@H](C)O2)[C@H](C)[C@@H](O[C@@H]2O[C@H](C)C[C@H](N(C)CC3(C)CC3)[C@H]2O)[C@](C)(O)C[C@@H](C)[C@H](O)[C@H](C)[C@@H](O)[C@]1(C)O | 2000 | 64 (≈ 81 µM) |  | 
10 | CC[C@H]1OC(=O)[C@H](C)[C@@H](O[C@@H]2C[C@@](C)(OC)[C@@H](O)[C@H](C)O2)[C@H](C)[C@@H](O[C@@H]2O[C@H](C)C[C@H](N(C)C(C)C)[C@H]2O)[C@](C)(O)C[C@@H](C)[C@H](O)[C@H](C)[C@@H](O)[C@]1(C)O | 260 | 32 (≈ 41.9 µM) | 76 | 80
11 | CC[C@H]1OC(=O)[C@H](C)[C@@H](O[C@@H]2C[C@@](C)(OC)[C@@H](O)[C@H](C)O2)[C@H](C)[C@@H](O[C@@H]2O[C@H](C)C[C@H](N(C)CCN)[C@H]2O)[C@](C)(O)C[C@@H](C)[C@H](O)[C@H](C)[C@@H](O)[C@]1(C)O | 7300 |  |  | 
12 | CC[C@H]1OC(=O)[C@H](C)[C@@H](O[C@@H]2C[C@@](C)(OC)[C@@H](O)[C@H](C)O2)[C@H](C)[C@@H](O[C@@H]2O[C@H](C)C[C@H](N(C)C3CCCC3)[C@H]2O)[C@](C)(O)C[C@@H](C)[C@H](O)[C@H](C)[C@@H](O)[C@]1(C)O | > 5000 | 128 (≈ 162 µM) |  | 
13 | CC[C@H]1OC(=O)[C@H](C)[C@@H](O[C@@H]2C[C@@](C)(OC)[C@@H](O)[C@H](C)O2)[C@H](C)[C@@H](O[C@@H]2O[C@H](C)C[C@H](N(C)CC(C)(C)O)[C@H]2O)[C@](C)(O)C[C@@H](C)[C@H](O)[C@H](C)[C@@H](O)[C@H]1C | 100 | > 128 | 56 | 
14 | CC[C@H]1OC(=O)[C@H](C)[C@@H](O[C@@H]2C[C@@](C)(OC)[C@@H](O)[C@H](C)O2)[C@H](C)[C@@H](O[C@@H]2O[C@H](C)C[C@H](N(C)CC(C)(C)O)[C@H]2O)[C@](C)(O)C[C@@H](C)[C@H](O)[C@H](C)[C@@H](O)[C@]1(C)O | 100 | > 128 | 89 | 25
15 | CC[C@H]1OC(=O)[C@H](C)[C@@H](O[C@@H]2C[C@@](C)(OC)[C@@H](O)[C@H](C)O2)[C@H](C)[C@@H](O[C@@H]2O[C@H](C)C[C@H](N(C)C3CCC3)[C@H]2O)[C@](C)(O)C[C@@H](C)[C@H](O)[C@H](C)[C@@H](O)[C@H]1C | 300 | > 128 | 71 | 
16 | CC[C@H]1OC(=O)[C@H](C)[C@@H](O[C@@H]2C[C@@](C)(OC)[C@@H](O)[C@H](C)O2)[C@H](C)[C@@H](O[C@@H]2O[C@H](C)C[C@H](N(C)C(C)C)[C@H]2O)[C@](C)(O)C[C@@H](C)[C@H](O)[C@H](C)[C@@H](O)[C@H]1C | 106 | 128 (≈ 171 µM) | 79 | 
17 | CC[C@H]1OC(=O)[C@H](C)[C@@H](O[C@@H]2C[C@@](C)(OC)[C@@H](O)[C@H](C)O2)[C@H](C)[C@@H](O[C@@H]2O[C@H](C)C[C@H](N(C)C3CCC3)[C@H]2O)[C@](C)(O)C[C@@H](C)[C@H](O)[C@H](C)[C@@H](O)[C@]1(C)O | 350 | 128 (≈ 165 µM) | 90 | 38
18 | CC[C@H]1OC(=O)[C@H](C)[C@@H](O[C@@H]2C[C@@](C)(OC)[C@@H](O)[C@H](C)O2)[C@H](C)[C@@H](O[C@@H]2O[C@H](C)C[C@H](N(C)CC(N)=O)[C@H]2O)[C@](C)(O)C[C@@H](C)[C@H](O)[C@H](C)[C@@H](O)[C@]1(C)O | > 5000 |  |  | 
19 | CC[C@H]1OC(=O)[C@H](C)[C@@H](O[C@@H]2C[C@@](C)(OC)[C@@H](O)[C@H](C)O2)[C@H](C)[C@@H](O[C@@H]2O[C@H](C)C[C@H](NC3CCC3)[C@H]2O)[C@](C)(O)C[C@@H](C)[C@H](O)[C@H](C)[C@@H](O)[C@]1(C)O | > 5000 | 16 (≈ 21 µM) |  | 
20 | CC[C@H]1OC(=O)[C@H](C)[C@@H](O[C@@H]2C[C@@](C)(OC)[C@@H](O)[C@H](C)O2)[C@H](C)[C@@H](O[C@@H]2O[C@H](C)C[C@H](N(C)CC(C)C)[C@H]2O)[C@](C)(O)C[C@@H](C)[C@H](O)[C@H](C)[C@@H](O)[C@]1(C)O | 363 |  | 81 | 
21 | CC[C@H]1OC(=O)[C@H](C)[C@@H](O[C@@H]2C[C@@](C)(OC)[C@@H](O)[C@H](C)O2)[C@H](C)[C@@H](O[C@@H]2O[C@H](C)C[C@H](N(C)C[C@H](C)O)[C@H]2O)[C@](C)(O)C[C@@H](C)[C@H](O)[C@H](C)[C@@H](O)[C@]1(C)O | 360 | 128 (≈ 164 µM) | 95 | 16
22 | CC[C@H]1OC(=O)[C@H](C)[C@@H](O[C@@H]2C[C@@](C)(OC)[C@@H](O)[C@H](C)O2)[C@H](C)[C@@H](O[C@@H]2O[C@H](C)C[C@H](N(C)CCF)[C@H]2O)[C@](C)(O)C[C@@H](C)[C@H](O)[C@H](C)[C@@H](O)[C@]1(C)O | 3800 |  |  | 
23 | CC[C@H]1OC(=O)[C@H](C)[C@@H](O[C@@H]2C[C@@](C)(OC)[C@@H](O)[C@H](C)O2)[C@H](C)[C@@H](O[C@@H]2O[C@H](C)C[C@H](N(C)C[C@H](C)O)[C@H]2O)[C@](C)(O)C[C@@H](C)[C@H](O)[C@H](C)[C@@H](O)[C@H]1C | 180 | > 128 | 70 | 
24 | CC[C@H]1OC(=O)[C@H](C)[C@@H](O[C@@H]2C[C@@](C)(OC)[C@@H](O)[C@H](C)O2)[C@H](C)[C@@H](O[C@@H]2O[C@H](C)C[C@H](N(C)CC3CC3)[C@H]2O)[C@](C)(O)C[C@@H](C)[C@H](O)[C@H](C)[C@@H](O)[C@]1(C)O | 310 | 32 (≈ 41.2 µM) |  | 
25 | CC[C@H]1OC(=O)[C@H](C)[C@@H](O[C@@H]2C[C@@](C)(OC)[C@@H](O)[C@H](C)O2)[C@H](C)[C@@H](O[C@@H]2O[C@H](C)C[C@H](NC(C)C)[C@H]2O)[C@](C)(O)C[C@@H](C)[C@H](O)[C@H](C)[C@@H](O)[C@]1(C)O | > 5000 | > 128 |  | 
26 | CC[C@H]1OC(=O)[C@H](C)[C@@H](O[C@@H]2C[C@@](C)(OC)[C@@H](O)[C@H](C)O2)[C@H](C)[C@@H](O[C@@H]2O[C@H](C)C[C@H](N(C)C[C@@H](C)O)[C@H]2O)[C@](C)(O)C[C@@H](C)[C@H](O)[C@H](C)[C@@H](O)[C@]1(C)O | 460 | > 128 | 93 | 
